# Experimental data from ChEMBL document CHEMBL4680236, “Design, synthesis and structure-activity relationships of novel 15-membered macrolides: Quinolone/quinoline-containing sidechains tethered to the C-6 position of azithromycin acylides” (Eur J Med Chem, 2020).
# Columns and labels:
# Staphylococcus aureus [1] = test: Antibacterial activity against MLSB/methicillin/ciprofloxacin-resistant Staphylococcus aureus PU32 harboring ermA gene assessed as reduction in microbial growth relative to ciprofloxacin; assay type: functional
# Staphylococcus aureus [2] = test: Ratio of MBC to MIC against MLSB/methicillin/ciprofloxacin-resistant Staphylococcus aureus PU32 harboring ermA gene; assay type: functional
# DNA gyrase = DNA gyrase (Escherichia coli, UniProt P0AES4+P0AES6); test: Inhibition of Escherichia coli DNA gyrase using relaxed DNA as substrate incubated for 15 mins by ethidium bromide-based agarose gel electrophoresis; assay type: protein-complex assay
# In short: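 Supercoiling assay with relaxed pBR322 (0.3 µg), made by treating negatively supercoiled pBR322 with E. coli topoisomerase I, and 1 unit E. coli gyrase. Buffer: 50 mM Tris-HCl pH 8.0, 10 mM MgCl2, 100 mM potassium glutamate, 10 mM DTT, 50 µg/mL BSA, 1 mM ATP. Run 37 °C, 15 min, stopped with 25 mM EDTA. IC50 in µM.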
# Escherichia coli [3] = test: Antibacterial activity against Escherichia coli BW25113 depletion of toIC efflux gene assessed as reduction in microbial growth; assay type: functional
# Escherichia coli [4] = test: Antibacterial activity against Escherichia coli JW5503-1 depletion of toIC efflux gene assessed as reduction in microbial growth; assay type: functional
# Streptococcus pneumoniae [5] = test: Ratio of MBC to MIC against penicillin-susceptible Streptococcus pneumoniae PU09; assay type: functional
# Staphylococcus aureus [6] = test: Bactericidal activity against MLSB/methicillin-resistant Staphylococcus aureus 15B196; assay type: functional
# In short: (§1)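 Bacteria were exposed to 1- to 8-fold their MIC of test sample, then transferred to fresh culture medium without antibacterial compound and incubated for the required time. Colonies were then counted. MBC is the lowest concentration giving a reduction in colony number of >3 Log₁₀.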
# Escherichia coli [7] = test: Antibacterial activity against Escherichia coli JW5503-KanS depletion of toIC efflux gene assessed as reduction in microbial growth; assay type: functional
# Haemophilus influenzae [8] = test: Antibacterial activity against azithromycin-susceptible Haemophilus influenzae ATCC 49247 assessed as reduction in microbial growth; assay type: functional
# [9] = molecular target: T1, DNA gyrase (Escherichia coli) (UniProt P0AES6+P0AES4); test: Poison activity at Escherichia coli DNA gyrase assessed as stabilization of DNA cleavage complex by measuring linear plasmid DNA formation using supercoiled pBR322 incubated for 15 mins by electrophoresis relative to ciprofloxacin; assay type: protein-complex assay
# In short: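 Cleavage assay with 0.3 µg supercoiled pBR322 and 10 units E. coli gyrase. Buffer: 50 mM Tris-HCl pH 8.0, 10 mM MgCl2, 10 mM DTT, 50 µg/mL BSA, 1 mM ATP, 5 µg/mL tRNA; 37 °C, 15 min. Then 1% SDS for 5 min, then 25 mM EDTA plus 100 µg/mL proteinase K for 30 min. Phenol/chloroform extraction, then 1.2% agarose with ethidium bromide.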
# Streptococcus pneumoniae [10] = test: Bactericidal activity against Erythromycin-susceptible Streptococcus pneumoniae ATCC 49619; assay type: functional
# In short: (§2)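 Bacteria were exposed to 1- to 8-fold MIC of the sample, then transferred to fresh medium without antibacterial. After further incubation, colonies were counted. MBC was taken as the lowest concentration giving a >3 log10 reduction in colony number.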
# Streptococcus pneumoniae [11] = test: Antibacterial activity against penicillin-susceptible Streptococcus pneumoniae PU09 harboring mef gene assessed as reduction in microbial growth; assay type: functional
# Haemophilus influenzae [12] = test: Bactericidal activity against azithromycin-susceptible Haemophilus influenzae ATCC 49247; assay type: functional; in short: as §2
# Streptococcus pneumoniae [13] = test: Antibacterial activity against Erythromycin-susceptible Streptococcus pneumoniae ATCC 49619 assessed as reduction in microbial growth; assay type: functional
# Streptococcus pneumoniae [14] = test: Ratio of MBC to MIC against MLSB-resistant Streptococcus pneumoniae 07P390 harboring ermB; assay type: functional
# Streptococcus pneumoniae [15] = test: Antibacterial activity against MLSB-resistant Streptococcus pneumoniae 07P390 harboring ermB gene assessed as reduction in microbial growth; assay type: functional
# [16] = molecular target: T1, DNA gyrase (Escherichia coli); conditions: time 15.0 min
# Staphylococcus aureus [17] = test: Bactericidal activity against MLSB/methicillin/ciprofloxacin-resistant Staphylococcus aureus PU32 harboring ermA gene; assay type: functional; in short: as §1
# Streptococcus pneumoniae [18] = test: Bactericidal activity against penicillin-susceptible Streptococcus pneumoniae PU09 harboring mef gene; assay type: functional; in short: as §1
# Haemophilus influenzae [19] = test: Ratio of MBC to MIC against azithromycin-susceptible Haemophilus influenzae ATCC 49247; assay type: functional
# Streptococcus pneumoniae [20] = test: Ratio of MBC to MIC against Erythromycin-susceptible Streptococcus pneumoniae ATCC 49619; assay type: functional
# Staphylococcus aureus [21] = test: Ratio of MBC to MIC against MLSB/methicillin-resistant Staphylococcus aureus 15B196; assay type: functional
# Haemophilus influenzae [22] = test: Antibacterial activity against azithromycin-susceptible Haemophilus influenzae ATCC 49247 assessed as reduction in microbial growth relative to ciprofloxacin; assay type: functional
# Staphylococcus aureus [23] = test: Antibacterial activity against MLSB/methicillin-resistant Staphylococcus aureus 15B196 assessed as reduction in microbial growth; assay type: functional
# Staphylococcus aureus [24] = test: Antibacterial activity against MLSB/methicillin/ciprofloxacin-resistant Staphylococcus aureus PU32 harboring ermA gene assessed as reduction in microbial growth; assay type: functional
# Streptococcus pneumoniae [25] = test: Bactericidal activity against MLSB-resistant Streptococcus pneumoniae 07P390 harboring ermB gene assessed as reduction in microbial growth; assay type: functional; in short: as §1
# Staphylococcus aureus [26] = test: Antibacterial activity against MLSB/methicillin-resistant Staphylococcus aureus 15B196 assessed as reduction in microbial growth relative to ciprofloxacin; assay type: functional
# Streptococcus pyogenes [27] = test: Antibacterial activity against MLSB-resistant Streptococcus pyogenes 12-206 harboring ermA gene assessed as reduction in microbial growth; assay type: functional
# Streptococcus pyogenes [28] = test: Bactericidal activity against MLSB-resistant Streptococcus pyogenes 12-206 harboring ermA gene; assay type: functional; in short: as §1
# Streptococcus pyogenes [29] = test: Ratio of MBC to MIC against MLSB-resistant Streptococcus pyogenes 12-206 harboring ermA gene; assay type: functional
Compound,fold change (FC) (Staphylococcus aureus [1]),IC50 (DNA gyrase) [µM],MIC (Escherichia coli [3]) [µg/mL],MIC (Escherichia coli [4]) [µg/mL],Ratio (Streptococcus pneumoniae [5]),MBC (Staphylococcus aureus [6]) [µg/mL],MIC (Escherichia coli [7]) [µg/mL],MIC (Haemophilus influenzae [8]) [µg/mL],Activity [9] [%],MBC (Streptococcus pneumoniae [10]) [µg/mL],MIC (Streptococcus pneumoniae [11]) [µg/mL],MBC (Haemophilus influenzae [12]) [µg/mL],MIC (Streptococcus pneumoniae [13]) [µg/mL],Ratio (Streptococcus pneumoniae [14]),MIC (Streptococcus pneumoniae [15]) [µg/mL],EC [16] [µM],MBC (Staphylococcus aureus [17]) [µg/mL],MBC (Streptococcus pneumoniae [18]) [µg/mL],Ratio (Haemophilus influenzae [19]),Ratio (Streptococcus pneumoniae [20]),other results
CC[C@H]1OC(=O)[C@H](C)[C@@H](OC(=O)Cc2ccccn2)[C@H](C)[C@@H](O[C@@H]2O[C@H](C)C[C@H](N(C)C)[C@H]2O)[C@](C)(OC(=O)CCN2CCN(c3cc4c(cc3F)c(=O)c(C(=O)O)cn4C3CC3)CC2)C[C@@H](C)CN(C)[C@H](C)[C@@H](O)[C@]1(C)O,0.076,44.1,4,1,2,128,1,0.25,28,0.25,2,0.25,0.125,8,4,69.5,> 128,4,1,2,Ratio (Staphylococcus aureus [2]): >8; Ratio (Staphylococcus aureus [21]): 8; fold change (FC) (Haemophilus influenzae [22]): 19; MIC (Staphylococcus aureus [23]): 16 µg/mL; MIC (Staphylococcus aureus [24]): 16 µg/mL; MBC (Streptococcus pneumoniae [25]): 32 µg/mL; fold change (FC) (Staphylococcus aureus [26]): 9.7
CC[C@H]1OC(=O)[C@H](C)[C@@H](OC(=O)Cc2ccccn2)[C@H](C)[C@@H](O[C@@H]2O[C@H](C)C[C@H](N(C)C)[C@H]2O)[C@](C)(OC(=O)CCN2CCN(c3c(F)cc4c(=O)c(C(N)=O)cn(C5CC5)c4c3OC)CC2C)C[C@@H](C)CN(C)[C@H](C)[C@@H](O)[C@]1(C)O (stereo partly specified),0.14,9.6,2,0.5,4,8,0.5,0.5,71,1,2,0.5,0.5,1,8,18.2,> 256,8,1,2,MIC (Streptococcus pyogenes [27]): 8 µg/mL; MBC (Streptococcus pyogenes [28]): > 64 µg/mL; Ratio (Streptococcus pyogenes [29]): >8; Ratio (Staphylococcus aureus [21]): 1; fold change (FC) (Haemophilus influenzae [22]): 36; MIC (Staphylococcus aureus [23]): 8 µg/mL; MIC (Staphylococcus aureus [24]): 128 µg/mL; MBC (Streptococcus pneumoniae [25]): 8 µg/mL; fold change (FC) (Staphylococcus aureus [26]): 1.2
